Compound activity as filed in PubChem.
RBBP9 inh: blocks human serine hydrolase RBBP9; O75884; recombinant RBBP9, FP-Rh probe fluorescence polarization; inhibition, % at 7.94 µM; actives 0.2% (n = 220,000);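 active means inhibition above the campaign mean of all tested compounds plus 3 SD, cut at about 14% in these data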;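 further: plate controls were DMSO wells with RBBP9 for no effect and wells lacking RBBP9 protein for full effect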
Target sequence (O75884 whole entry, looked up): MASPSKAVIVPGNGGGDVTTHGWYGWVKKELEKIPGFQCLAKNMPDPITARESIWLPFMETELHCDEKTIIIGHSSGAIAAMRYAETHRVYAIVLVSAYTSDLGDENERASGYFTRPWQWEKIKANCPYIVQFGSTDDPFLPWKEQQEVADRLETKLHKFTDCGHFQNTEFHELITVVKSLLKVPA
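Test system – recombinant human RBBP9 · Input – RBBP9 2.5 µM in dispensing solution, pre-mixing · Medium – Tris buffer pH 8.0, NaCl, Pluronic · Schedule – preincubation 30 min plus labeling 45 min at 25 °C · Measured by – fluorescence polarization · Measure – % inhibition · Controls – DMSO and no-protein wells · Replicates – one well per compound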
TNF necrop inh: blocks TNF-alpha induced death of Jurkat FADD-/- cells. Jurkat FADD-/- TNF necroptosis rescue, ATP luminescence, 24 h; 0 = TNF only, 100 = no-TNF cells. actives 0.068% (n = 220,000). AID 463075. activation (protection from cell death), % at 10 µM;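 active means activation, meaning protection from cell death, of at least 50% relative to plate controls; inactive means activation below 50%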;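 further: necroptosis triggered by 40 ng/mL TNF-alpha added together with compound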
Lipid droplet: modulators of hepatic lipid droplet formation; actives 0.4% (n = 240,000); AML12 mouse hepatocytes, oleate lipid droplets, BODIPY imaging; inhibition, % at 6.5 µM; AID 1656;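 active means lipid droplet intensity inhibited by at least 50%, with more than 500 cells counted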
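material = mouse AML12 hepatocyte cell line, fixed after treatment | also added = 100 µM oleic acid challenge | doses = compound at 6.5 µM only | schedule = overnight exposure | technique = Image-based BODIPY and DAPI two-channel analysis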
Tb hexokinase: blocks Trypanosoma brucei hexokinase 1 activity; recombinant TbHK1, G6PDH-coupled NADH A340; inhibition, % at 10 µM; actives 0.11% (n = 220,000);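 active means inhibition of 50% or more in the single-dose primary screen; inactive means inhibition below 50%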
PfM18AAP inh-1: blocks P. falciparum M18 aspartyl aminopeptidase; recombinant PfM18AAP, H-Glu-NHMec fluorogenic cleavage; inhibition, % at 7.35 µM; actives 1.2% (n = 290,000); AID 1822;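 active means inhibition above the campaign mean inhibition over all tested compounds plus 3 SD, cut at about 28% in these data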;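 further: 0% = plate median of test compound wells and 100% = 2 mM ZnCl2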
zVAD death inh: blocks zVAD induced death of L929 cells | viability rescue, % at 10 µM | AID 1377 | actives 0.38% (n = 220,000) | L929 zVAD necroptosis rescue, ATP luminescence, 24 h; with zVAD 60 µM;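 active means activation, scaled between plate controls, above about 75%, limit read from the data; inactive means activation under that limit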;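 further: 0% = zVAD with DMSO and 100% = DMSO alone without zVAD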
PfM18AAP inh-2: confirmation of Plasmodium falciparum M18 aspartyl aminopeptidase inhibitors | shares compounds with PfM18AAP inh-1 | recombinant PfM18AAP, H-Glu-NHMec fluorogenic cleavage | inhibition, % at 7.35 µM | actives 28% (n = 2,400) | AID 2170;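 active means mean inhibition over replicate wells above the hit cutoff set for the earlier primary screen, cut at about 29% in these data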;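 further: 0% = median of test compound wells and 100% = 2 mM ZnCl2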
CTSL1 counter: counter-screen for PFM18AAP inhibitors: confirmation of human cathepsin L inhibitors | shares compounds with PfM18AAP inh-1 | purified cathepsin L1, Z-Leu-Arg-MCA fluorescence | inhibition, % at 5.96 µM | 2,400 tested, under 10 active | AID 2178;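 active means average inhibition across replicates above the hit cutoff set in the earlier primary screen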;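 further: 0% = median of test compound wells and 100% = Z-Phe-Ala-diazomethylketone 1 µM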
Target sequence (P07711 whole entry, looked up): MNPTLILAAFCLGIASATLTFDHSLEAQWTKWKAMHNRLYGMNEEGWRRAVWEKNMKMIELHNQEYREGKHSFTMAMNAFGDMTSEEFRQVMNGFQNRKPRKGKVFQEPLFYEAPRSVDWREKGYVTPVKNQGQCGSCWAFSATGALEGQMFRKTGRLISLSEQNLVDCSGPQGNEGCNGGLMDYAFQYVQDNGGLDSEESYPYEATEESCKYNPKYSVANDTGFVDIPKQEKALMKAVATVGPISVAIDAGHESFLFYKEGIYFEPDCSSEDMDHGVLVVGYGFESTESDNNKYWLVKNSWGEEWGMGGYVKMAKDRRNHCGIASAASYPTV
An asterisk follows results filed as active; / = no result shown. Hits are enriched below; roughly 2% of the tested compounds scored in any of these assays.

SMILES	RBBP9 inh	TNF necrop inh	Lipid droplet	Tb hexokinase	PfM18AAP inh-1	zVAD death inh	PfM18AAP inh-2	CTSL1 counter
O=C(N/C(=C\c1ccco1)C(=O)N1CCCC1CO)c1ccccc1 (stereo unspecified)	/	/	-11.7	/	3.0	/	/	/
O=C(N/N=C/c1ccc[nH]1)c1cc2ccccc2cc1O	/	/	-1.7	/	39.4*	/	-45.3	6.9
O=C1/C(=C\c2ccc(O)c(O)c2)N=C2CCCCCN12	6.5	-6.7	-10.3	-8.7	65.0*	4.8	55.6*	4.0
Cc1ccc(O)c(C=Nc2cc(C)ccc2O)c1	10.9	1.5	-19.3	0.2	31.8*	-0.1	37.0*	-2.0
CN(C)c1ccc(C2Nc3ccccc3C(=O)N2NS(C)(=O)=O)cc1 (stereo unspecified)	/	/	13.7	/	-3.7	/	/	/
C/C(=N\Nc1ccc(C(=O)O)cc1)c1ccc(Br)cc1	-15.3	-0.3	-6.0	-76.6	31.7*	0.9	-22.2	5.4
CCCCOc1cccc(C2/C(=C(\O)c3ccc4c(c3)OCCO4)C(=O)C(=O)N2CCN2CCOCC2)c1 (stereo unspecified)	/	/	0.7	/	-1.5	/	/	/
O=c1c2ccccc2cnn1Cc1n[nH]c(=S)n1-c1ccccc1Cl	-3.7	0.6	-9.4	-4.0	37.9*	1.6	5.7	0.9
Fc1ccc(C2=CSC3=NCCN23)cc1	-3.3	-0.8	-3.7	-2.0	12.4	-0.6	/	/
CCOC(=O)c1cc(C(=O)OCC)c(=O)[nH]c1N1CCCCC1	0.7	-0.9	16.5	-33.1	4.1	2.3	/	/
CCOc1ccc(C(=O)NCc2ccco2)cc1Cl	/	/	3.5	/	6.6	/	/	/
CCN=c1scc(-c2ccco2)n1/N=C/c1ccc(O)cc1	-3.5	-4.1	16.0	-16.1	-4.2	-0.6	/	/
CCOC(=O)c1sc(NC(=O)CSc2ncn[nH]2)c(C#N)c1C	-0.6	-0.3	-2.8	-22.4	40.2*	-0.2	9.2	-6.1
COc1ccc(S(=O)(=O)N2CCOC2CNC(=O)C(=O)NCc2ccc3c(c2)OCO3)cc1 (stereo unspecified)	/	/	0.4	/	6.0	/	/	/
Cc1ccc(-c2ccc(/C=C(\C#N)C(=O)Nc3cc(C)nn3-c3ccccc3)o2)cc1	-4.5	0.4	-9.6	-21.9	-4.8	2.5	/	/
CCN(CC)C(=O)c1sc(NC(=O)C(Sc2ccccc2)c2ccccc2)c(C(=O)OC(C)C)c1C (stereo unspecified)	-9.5	1.4	15.8	-2.5	-10.9	0.5	/	/
O=C(Cc1ccc(Cl)cc1)NCC(=O)N1CCCC1	-9.0	2.6	-2.5	-6.8	-3.6	0.5	/	/
CC(=O)NC(CC(=O)NNC(=O)c1cc2ccccc2cc1O)c1ccccc1 (stereo unspecified)	/	/	-15.2	/	32.0*	/	-15.8	1.1
CCN1/C(=C/c2cc[n+](CCCS(=O)(=O)[O-])c3ccccc23)Sc2ccccc21	-12.0	-1.2	0.5	7.9	33.0*	-0.9	-45.4	-2.3
O=C(Nn1cnnc1)c1ccc(Cl)c([N+](=O)[O-])c1	-1.2	4.2	0.9	-5.0	44.3*	1.7	43.8*	-4.0
O=c1c(OC2OC(CO)C(O)C(O)C2OC2OC(CO)C(O)C(O)C2OC2OC(CO)C(O)C(O)C2O)c(-c2ccc(O)c(O)c2)oc2cc(O)cc(O)c12 (stereo unspecified)	/	1.5	2.5	-47.7	/	0.4	/	/
Cc1ccccc1C(=O)Nn1cnnc1	/	/	4.5	/	33.0*	/	23.6	-4.1
Cc1ccc(S(=O)(=O)Nc2cc(Cl)c(O)c3ncccc23)cc1	/	/	-5.0	/	38.6*	/	17.9	-2.2
CCc1cccc(CC)c1N(COC)C(=O)Cn1c(C(C)O)nc2ccccc21 (stereo unspecified)	-6.6	-3.3	/	4.6	4.5	-0.3	/	/
Oc1ccc(/C=N/Nc2nn3cnnc3c3ccccc23)cc1	5.7	-1.7	-15.4	-30.8	32.9*	-0.2	-58.0	2.3
SMILES	RBBP9 inh	TNF necrop inh	Lipid droplet	Tb hexokinase	PfM18AAP inh-1	zVAD death inh	PfM18AAP inh-2	CTSL1 counter
C(=C\c1ccccc1)/C=N/Nc1nncc(-c2ccccc2)n1	-6.9	4.0	-16.1	-19.9	-8.8	3.9	/	/
COC(=O)/C=c1\sc2ncnn2c1=O	1.2	-3.3	3.5	0.1	38.4*	-0.8	-30.5	-2.1
C/C(=N\Nc1nc(Cl)c(Cl)cc1Cl)c1ccc(S(=O)(=O)NCc2ccco2)cc1	-1.7	0.9	0.4	25.7	48.9*	0.9	-53.9	7.1
CCc1nnc(NC(=O)CN2C(=O)/C(=C/c3cc(OC)c(OC)c(OC)c3)SC2=S)s1	-3.0	0.3	1.8	-6.7	33.1*	3.2	-16.6	1.2
O=C(NCc1ccco1)c1cccnc1Cl	1.4	1.4	7.3	-0.3	-0.7	-0.5	/	/
Nc1c(C(=O)c2ccc(Cl)cc2)sc2nsc(SCCN3CCOCC3)c12	-0.8	-3.2	-3.2	-11.3	33.7*	2.6	-28.1	4.5
Cc1ccc(C(=O)Nn2cnnc2)cc1Cl	/	/	/	/	47.1*	/	33.1*	1.0
O=C(CSc1ccc(Cl)cc1Cl)N1CCC(c2nc3ccccc3s2)CC1	-13.5	-4.8	/	12.8	-10.7	0.0	/	/
Cc1ccccc1N1CCN(C2CCCN(C(=O)CCn3cnnn3)C2)CC1 (stereo unspecified)	/	/	-5.0	/	2.6	/	/	/
Cc1ccc(C(=O)COC(=O)c2cc(=O)[nH]c3ccccc23)cc1C	-11.8	-0.9	9.5	-9.7	-0.5	3.0	/	/
O=C(O)c1cccc(CN2C(=O)SC(Nc3cccc4ccccc34)C2=O)c1 (stereo unspecified)	-3.6	-4.9	-15.8	17.1	34.3*	0.0	-65.4	4.6
COCCCNC(=S)N1CCC(NC(=O)c2ccco2)CC1	-5.2	1.7	4.8	-5.0	-4.6	0.6	/	/
CC(=O)Nc1nnc(CCN2CCCCC2)s1	-3.5	-0.6	/	-3.8	-0.4	0.3	/	/
O=c1cc(-c2ccc(O)c(O)c2)oc2c(C3O[C@H](CO)[C@@H](O)[C@H](O)[C@H]3O)c(O)cc(O)c12 (stereo partly specified)	-14.2	2.5	-1.7	-95.7	67.7*	4.1	44.7*	-1.5
CCOC(=O)CC1Sc2ccccc2NC1=S (stereo unspecified)	-10.5	1.3	-1.5	-24.8	36.6*	-1.0	-16.0	7.5
C=C(C)C1CC=C(C)/C(=N\NC(=S)Nc2ccc(C)cc2)C1 (stereo unspecified)	4.6	1.1	23.2	32.9	9.8	0.4	/	/
COc1ccccc1NS(=O)(=O)c1cc(NC(=O)C2CC2)ccc1N1CCOCC1	-16.8	2.7	-8.0	7.3	42.0*	-1.1	-26.9	0.7
O=C(NCc1cccc(C(F)(F)F)c1)c1ccc(=O)[nH]c1	/	/	-2.6	/	3.3	/	/	/
CCOC(=O)c1sc(N/N=C/c2cc(Br)c(O)c(OC)c2)nc1C	/	/	14.5	/	36.8*	/	11.1	-2.5
Cc1ccc(NC(=O)Cn2cc(C(=O)C3CC3)c3ccccc32)c(C)c1	/	/	17.4	/	-2.9	/	/	/
COc1cccc(C(=O)Nn2cnnc2)c1OC	/	/	9.0	/	43.3*	/	51.5*	-4.5
CC1=C(C(=O)O)N2C(=O)C(NC(=O)c3ccccc3Cl)C2SC1 (stereo unspecified)	/	/	-3.7	/	33.5*	/	-6.8	-0.7
CCC(C)(C)n1nnnc1C(c1cc(OC)ccc1OC)N1CCC(C(N)=O)CC1 (stereo unspecified)	-13.3	-0.9	-43.3	-3.2	8.3	0.3	/	/
Cc1nc2cc(C(F)(F)F)ccc2n1C1CCN(CC(=O)NC(C)(C)C)CC1	3.6	-1.4	/	-5.9	0.8	0.7	/	/
NC(=O)NNC1=Nc2cccc3cccc1c23	-6.7	0.7	-16.8	0.9	24.9	18.5	/	/
CCn1c(=O)n(CC)c2cc(N3CCCC3)c(NC(=O)c3ccc(OC)c(Br)c3)cc21	/	/	11.3	/	26.3	/	/	/
